This is an account of results in publication PMC428586 (Reproductive biology and endocrinology : RB&E, 2004).

Values joined by “and” are separate entries in the source; they are usually repeats but may differ in a detail not shown here. Identical values can stand only once. Marks after values point to notes of the source that are not given here.

In data set [1] the test system is hamster oviduct (infundibulum). The data set is described as follows: Oocyte pickup rate assay, hamster oviduct explants in vitro. The format is cell-based, golden hamster (Mesocricetus auratus). Particulars: for Efficacy, Oocyte Pickup Rate: mean percentage of inhibition at the LOAEL. The gist of the method:
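Female golden hamsters were primed with 25 IU PMSG on estrous day 1 and 25 IU hCG on day 3, then killed with CO2 about 12 h later. On infundibulum explants, transit time of an oocyte-cumulus complex (OCC) along a fixed path was timed, 6–10 times each in EBSS-H/0.1% BSA control, one test dose (10-13–10-5 M screen; ANOVA), and recovery. The LOAEL was repeated to n = 4 infundibula, and efficacy was taken as mean % inhibition there.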

The test system of data set [2] is hamster oviduct (infundibulum) cilia. The data set is described as follows: Ciliary beat frequency assay, hamster oviductal explants in vitro. Type of data set: cell-based, golden hamster (Mesocricetus auratus). Particulars: for Efficacy, Ciliary Beat Frequency: mean percentage of inhibition at the LOAEL.
Data set [3] relates to hamster oviduct infundibular smooth muscle. The data set is described as follows: Infundibular smooth muscle contraction assay, hamster oviduct explants in vitro. Type of data set: cell-based, golden hamster (Mesocricetus auratus). Particulars: for LOAEL, Contraction Rate: lowest observable adverse effect level, hamster infundibulum in EBSS-H with 0.1% BSA, n = 4 infundibula; for Efficacy, Contraction Rate: mean percentage of inhibition at the LOAEL; for LOAEL, infundibular smooth muscle contraction: as stated in the abstract.

In another data set the test system is female mice. Particulars: due to effects on adrenal function; cited from earlier work.
The subject of the next data set is rats. The conditions noted are these: dose-dependent; cited from earlier work.
In the next data set the test system is male rats. The conditions noted are these: cited from earlier work.
Data set [4] concerns chick chorioallantoic membrane (CAM). The conditions noted are these: due to inhibition of DNA synthesis; cited from earlier work.
The mark [5] stands for this setting: lowest observable adverse effect level, hamster infundibulum in EBSS-H with 0.1% BSA, n = 4 infundibula.
[6] abbreviates: more inhibitory than pyridine, pyridine data ref 16.

Turning to `Cc1cnc(C)c(C)n1` [2,3,5-trimethylpyrazine], in data set [1], the “Efficacy, Oocyte Pickup Rate” value worked out at 10%. The “LOAEL, Ciliary Beat Frequency” value in data set [2] (setting [5]) was 10^-9 M. Moreover, the “Efficacy, Ciliary Beat Frequency” value in data set [2] is recorded as 18%. Besides, in data set [3], the “LOAEL, Contraction Rate” value is reported as 10^-9 M and the “Efficacy, Contraction Rate” value is recorded as 58%.

For `Cc1cnc(C)cn1` [2,5-dimethylpyrazine], the “Effect on onset of puberty” value with female mice is recorded as “delayed the onset of puberty”. Also, the “Efficacy, Oocyte Pickup Rate” value in data set [1] is 10* %. The “Efficacy, Oocyte Pickup Rate” value in data set [1] (listed as 2,5-Dimethylpyrazine) worked out at 9.9%. Moreover, the “LOAEL, Ciliary Beat Frequency” value in data set [2] (setting [5]) is on record as 10^-8 M. The “Efficacy, Ciliary Beat Frequency” value in data set [2] worked out at 34%. In data set [3], the “LOAEL, Contraction Rate” value is given as 10^-9 M and the “Efficacy, Contraction Rate” value is 40%. In the data set with rats, the “Effect on uterine weight” value is recorded as “caused a decrease in uterine weight”.

Regarding `Cc1cncc(C)n1` [2,6-dimethylpyrazine], the “LOAEL, oocyte pickup rate” value in data set [1] (setting [5]) is listed as 10^-9 M. For the same compound, in data set [1], the “Efficacy, Oocyte Pickup Rate” value is 3.5% and 3** %. The “LOAEL, Ciliary Beat Frequency” value in data set [2] (setting [5]) is given as 10^-6 M. Further, in data set [2], the “Efficacy, Ciliary Beat Frequency” value is 5** %. Also, in data set [3], the “LOAEL, Contraction Rate” value is on record as 10^-7 M and the “Efficacy, Contraction Rate” value is reported as 85*** %. Further, in data set [3] (listed as 2,6-Dimethylpyrazine), the “Efficacy, Contraction Rate” value is on record as 85%.

Take `CCc1cnccn1` [2-ethylpyrazine]: the “LOAEL, oocyte pickup rate” value in data set [1] (as stated in the abstract) turned out to be 10 picomolar. Also, in data set [1], the “Efficacy, Oocyte Pickup Rate” value is recorded as 45* %. Besides, the “LOAEL, Ciliary Beat Frequency” value in data set [2] (as stated in the abstract) turned out to be 1 picomolar. Besides, the “Efficacy, Ciliary Beat Frequency” value in data set [2] was 3** %. Moreover, in data set [3], the “LOAEL, infundibular smooth muscle contraction” value is given as 1 picomolar; the “Efficacy, Contraction Rate” value was determined as 38%; the “Decrease of LOAEL in the smooth muscle contraction assay relative to pyrazine” value came to 1000 fold.

On to `COc1nccnc1C` [2-methoxy-3-methylpyrazine], for which the “Efficacy, Oocyte Pickup Rate” value in data set [1] came out at 13%. Further, the “LOAEL, Ciliary Beat Frequency” value in data set [2] (setting [5]) is 10^-9 M. In addition, the “Efficacy, Ciliary Beat Frequency” value in data set [2] worked out at 18%. Further, the “Efficacy, Contraction Rate” value in data set [3] is listed as 17** %; in data set [3] (listed as 2-Methoxy-3-methylpyrazine) it was 17%.

On to `Cc1cnccn1` [2-methylpyrazine], for which, in data set [1] (as stated in the abstract), the “LOAEL, oocyte pickup rate” value is listed as 10 picomolar. Further, the “Efficacy, Oocyte Pickup Rate” value in data set [1] is on record as 43* %. Further, the “LOAEL, Ciliary Beat Frequency” value in data set [2] (as stated in the abstract) is recorded as 1 picomolar. In addition, the “Efficacy, Ciliary Beat Frequency” value in data set [2] is on record as 11* %. Further, in data set [3], the “LOAEL, infundibular smooth muscle contraction” value was found to be 10 picomolar; the “Efficacy, Contraction Rate” value is listed as 61** %; the “Decrease of LOAEL in the smooth muscle contraction assay relative to pyrazine” value is 100 fold.

As to `Cc1cnc(C)c(S)n1` [3,6-dimethylpyrazine-2-thiol], the “Effect on prostate and seminal vesicle weights” value in the data set on male rats is “caused a decrease in prostate and seminal vesicle weights”.

Take `c1cnccn1` [pyrazine]: the “LOAEL dose, oocyte pickup rate assay” value in data set [1] (LOAEL expressed in ppb for comparison with food levels) was determined as 4 ppb. The “LOAEL, oocyte pickup rate” value in data set [1] (as stated in the abstract) is 10 picomolar. In data set [1], the “Efficacy, Oocyte Pickup Rate” value came out at 29%. For the same compound, the “Inhibitory potency relative to pyridine, oocyte pickup rate” value in data set [1] (setting [6]) is given as “at least 1 million”. Besides, the “Effect on CAM and embryo growth” value in data set [4] is “inhibited both CAM and embryo growth at picomolar doses”. Moreover, the “LOAEL, Ciliary Beat Frequency” value in data set [2] (as stated in the abstract) is 1 picomolar. Also, the “Efficacy, Ciliary Beat Frequency” value in data set [2] was 25%. Also, the “Inhibitory potency relative to pyridine, ciliary beat frequency” value in data set [2] (setting [6]) is “at least 1 million”. For the same compound, in data set [3], the “LOAEL, infundibular smooth muscle contraction” value was determined as 1 nM; the “LOAEL, Contraction Rate” value is 10^-9 M; the “Efficacy, Contraction Rate” value is reported as 40%. The “Inhibitory potency relative to pyridine, infundibular smooth muscle contraction” value in data set [3] (setting [6]) is listed as “at least 1 million”.
